ChEMBL document CHEMBL1926642, “Relevance of the C-5 position to schweinfurthin induced cytotoxicity” (2011)

What was measured:
Assay type in all cases: functional
[1] = tested on: CCRF-CEM; test: Growth inhibition of human CCRF-CEM cells after 48 hrs by sulforhodamine B assay
[2] = tested on: HL-60(TB); test: Growth inhibition of human HL-60(TB) cells after 48 hrs by sulforhodamine B assay; details: HL-60, 48 h
In short: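 Run in the NCI 60 cell-line screen as the full 5-dose assay that follows initial single-dose testing; GI50 is read from the dose series.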

[3] = tested on: K562; test: Growth inhibition of human K562 cells after 48 hrs by sulforhodamine B assay; details: K562, 48 h
[4] = tested on: MOLT-4; test: Growth inhibition of human MOLT4 cells after 48 hrs by sulforhodamine B assay; details: MOLT-4, 48 h
[5] = tested on: RPMI-8226; test: Growth inhibition of human RPMI8226 cells after 48 hrs by sulforhodamine B assay; details: RPMI-8226, 48 h
[6] = tested on: EKVX; test: Growth inhibition of human EKVX cells after 48 hrs by sulforhodamine B assay
[7] = tested on: HOP-62; test: Growth inhibition of human HOP62 cells after 48 hrs by sulforhodamine B assay; details: HOP-62, 48 h
[8] = tested on: NCI-H226; test: Growth inhibition of human NCI-H226 cells after 48 hrs by sulforhodamine B assay; details: NCI-H226, 48 h
[9] = tested on: NCI-H23; test: Growth inhibition of human NCI-H23 cells after 48 hrs by sulforhodamine B assay; details: NCI-H23, 48 h
[10] = tested on: NCI-H322M; test: Growth inhibition of human NCI-H322M cells after 48 hrs by sulforhodamine B assay
[11] = tested on: NCI-H460; test: Growth inhibition of human NCI-H460 cells after 48 hrs by sulforhodamine B assay; details: NCI-H460, 48 h
[12] = tested on: HCC 2998; test: Growth inhibition of human HCC2998 cells after 48 hrs by sulforhodamine B assay; details: HCC 2998, 48 h
[13] = tested on: HCT-116; test: Growth inhibition of human HCT116 cells after 48 hrs by sulforhodamine B assay; details: HCT-116, 48 h
[14] = tested on: HCT-15; test: Growth inhibition of human HCT15 cells after 48 hrs by sulforhodamine B assay; details: HCT-15, 48 h
[15] = tested on: KM12; test: Growth inhibition of human KM12 cells after 48 hrs by sulforhodamine B assay; details: KM12, 48 h
[16] = tested on: SF-295; test: Growth inhibition of human SF295 cells after 48 hrs by sulforhodamine B assay; details: SF-295, 48 h
[17] = tested on: U-251; test: Growth inhibition of human U251 cells after 48 hrs by sulforhodamine B assay; details: U-251, 48 h
[18] = tested on: SK-MEL-2; test: Growth inhibition of human SK-MEL-2 cells after 48 hrs by sulforhodamine B assay; details: SK-MEL-2, 48 h
[19] = tested on: SK-MEL-5; test: Growth inhibition of human SK-MEL-5 cells after 48 hrs by sulforhodamine B assay; details: SK-MEL-5, 48 h
[20] = tested on: IGROV-1; test: Growth inhibition of human IGROV1 cells after 48 hrs by sulforhodamine B assay; details: IGROV-1, 48 h
[21] = tested on: OVCAR-3; test: Growth inhibition of human OVCAR3 cells after 48 hrs by sulforhodamine B assay; details: OVCAR-3, 48 h
[22] = tested on: OVCAR-4; test: Growth inhibition of human OVCAR4 cells after 48 hrs by sulforhodamine B assay; details: OVCAR-4, 48 h
[23] = tested on: OVCAR-5; test: Growth inhibition of human OVCAR5 cells after 48 hrs by sulforhodamine B assay; details: OVCAR-5, 48 h
[24] = tested on: OVCAR-8; test: Growth inhibition of human OVCAR8 cells after 48 hrs by sulforhodamine B assay; details: OVCAR-8, 48 h
[25] = tested on: SK-OV-3; test: Growth inhibition of human SKOV3 cells after 48 hrs by sulforhodamine B assay; details: SK-OV-3, 48 h
[26] = tested on: CAKI-1; test: Growth inhibition of human Caki1 cells after 48 hrs by sulforhodamine B assay; details: CAKI-1, 48 h
[27] = tested on: SN12C; test: Growth inhibition of human SN12C cells after 48 hrs by sulforhodamine B assay
[28] = tested on: TK-10; test: Growth inhibition of human TK10 cells after 48 hrs by sulforhodamine B assay; details: TK-10, 48 h
[29] = tested on: UO-31; test: Growth inhibition of human UO31 cells after 48 hrs by sulforhodamine B assay; details: UO-31, 48 h
[30] = tested on: MDA-MB-231; test: Growth inhibition of human MDA-MB-231/ATCC cells after 48 hrs by sulforhodamine B assay; details: MDA-MB-231, 48 h
[31] = Growth inhibition of human Hs 578T cells after 48 hrs by sulforhodamine B assay
[32] = tested on: T47D; test: Growth inhibition of human T47D cells after 48 hrs by sulforhodamine B assay
[33] = read-out: pLC50 (the source's name) (converted)

COc1cc(/C=C/c2cc3c(c(SC)c2)O[C@]2(C)CC[C@@H](O)C(C)(C)[C@H]2C3)cc(O)c1C/C=C(\C)CCC=C(C)C
GI50 [1]: 5.62 µM | LC50 [1]: > 100 µM | TGI ([1]; read-out: pTGI (converted)): > 100 µM | GI50 [2]: 5.13 µM | CC50 [2, 33]: > 100 µM | TGI ([2]; read-out: pTGI (converted)): 36.3 µM | GI50 [3]: 4.27 µM | LC50 [3]: > 100 µM | TGI ([3]; read-out: pTGI (converted)): > 100 µM | GI50 [4]: 4.27 µM | LC50 [4]: > 100 µM | TGI ([4]; read-out: pTGI (converted)): 100 µM | GI50 [5]: 2.34 µM | LC50 [5]: > 100 µM | TGI ([5]; read-out: pTGI (converted)): 8.91 µM | GI50 [6]: 40.7 µM | LC50 (50% lethal concentration) [6]: > 100 µM | TGI ([6]; read-out: pTGI (converted)): > 100 µM | GI50 [7]: 12 µM | LC50 [7]: 79.4 µM | TGI ([7]; read-out: pTGI (converted)): 30.9 µM | GI50 [8]: 15.1 µM | LC50 [8]: > 100 µM | TGI ([8]; read-out: pTGI (converted)): 39.8 µM | GI50 [9]: 11.5 µM | LC50 [9]: > 100 µM | TGI ([9]; read-out: pTGI (converted)): 36.3 µM | GI50 [10]: 51.3 µM | LC50 [10]: > 100 µM | TGI ([10]; read-out: pTGI (converted)): > 100 µM | GI50 [11]: 3.47 µM | LC50 (concentration killing 50% of cells) [11]: 51.3 µM | TGI ([11]; read-out: pTGI (converted)): 13.8 µM | GI50 [12]: 12 µM | LC50 [12]: > 100 µM | TGI ([12]; read-out: pTGI (converted)): 38.9 µM | GI50 [13]: 6.46 µM | LC50 [13]: 53.7 µM | TGI ([13]; read-out: pTGI (converted)): 20.9 µM | GI50 [14]: 2.95 µM | LC50 [14]: 72.4 µM | TGI ([14]; read-out: pTGI (converted)): 8.91 µM | GI50 [15]: 4.27 µM | LC50 [15]: 83.2 µM | TGI ([15]; read-out: pTGI (converted)): 20.4 µM | LC50 [16]: > 100 µM | GI50 ([16]; read-out: GI50): 3.8 µM | GI50 ([16]; read-out: pGI50 (converted)): 3.02 µM | TGI ([16]; read-out: pTGI (converted)): 25.1 µM | GI50 [17]: 5.01 µM | LC50 [17]: 85.1 µM | TGI ([17]; read-out: pTGI (converted)): 24 µM | GI50 [18]: 12.6 µM | LC50 [18]: 69.2 µM | TGI ([18]; read-out: pTGI (converted)): 29.5 µM | GI50 [19]: 9.77 µM | LC50 [19]: 55 µM | TGI ([19]; read-out: pTGI (converted)): 23.4 µM | GI50 [20]: 39.8 µM | LC50 [20]: > 100 µM | TGI ([20]; read-out: pTGI (converted)): > 100 µM | GI50 [21]: 5.89 µM | LC50 [21]: 43.7 µM | TGI ([21]; read-out: pTGI (converted)): 18.2 µM | GI50 [22]: 23.4 µM | LC50 [22]: > 100 µM | TGI ([22]; read-out: pTGI (converted)): > 100 µM | GI50 [23]: 22.9 µM | LC50 [23]: > 100 µM | TGI ([23]; read-out: pTGI (converted)): 57.5 µM | GI50 [24]: 14.8 µM | LC50 [24]: > 100 µM | TGI ([24]; read-out: pTGI (converted)): 41.7 µM | GI50 [25]: 7.94 µM | LC50 [25]: > 100 µM | TGI ([25]; read-out: pTGI (converted)): 43.7 µM | GI50 [26]: 27.5 µM | LC50 [26]: > 100 µM | TGI ([26]; read-out: pTGI (converted)): > 100 µM | GI50 [27]: 10.5 µM | LC50 [27]: > 100 µM | TGI ([27]; read-out: pTGI (converted)): 32.4 µM | GI50 [28]: 20.9 µM | LC50 [28]: > 100 µM | TGI ([28]; read-out: pTGI (converted)): > 100 µM | GI50 [29]: 8.91 µM | LC50 [29]: > 100 µM | TGI ([29]; read-out: pTGI (converted)): > 100 µM | GI50 [30]: 3.39 µM | CC50 [30, 33]: 56.2 µM | TGI ([30]; read-out: pTGI (converted)): 14.5 µM | GI50 [31]: 2.4 µM | CC50 [31, 33]: > 100 µM | TGI ([31]; read-out: pTGI (converted)): 19.5 µM | GI50 [32]: 14.5 µM | LC50 [32]: > 100 µM | TGI ([32]; read-out: pTGI (converted)): 67.6 µM
